Results from ChEMBL document CHEMBL1127613, “Synthesis and pharmacological properties of 11-hydroxy-3-(1',1'-dimethylheptyl)hexahydrocannabinol: a high-affinity cannabinoid agonist” (1994).

How the values were obtained:
Type in all cases: functional
[1] = tested on: Mus musculus; test: Compound was evaluated for reduction of rectal temperature at 60 min in mouse when administered intravenously; conditions: iv, 1 h
How it was run: (§1)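 Mice given the analog by intravenous injection, then run through a tetrad. Spontaneous activity is scored at 5–15 min, tail-flick at 20 min, rectal temperature at 60 min and ring immobility at 90 min after injection. ED50 comes from log dose–response linear regression over n = 4–7 active doses, with standard error estimated by ALLFIT.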

[2] = tested on: Mus musculus; test: Compound was evaluated for inhibition of spontaneous activity at 5-15 min in mouse when administered intravenously; conditions: iv; how it was run: as §1
[3] = tested on: Mus musculus; test: Compound was evaluated for inhibition of tail-flick response at 20 min in mouse when administered intravenously; conditions: iv; how it was run: as §1
[4] = tested on: Mus musculus; test: Compound was evaluated for production of ring immobility at 90 min in mouse when administered intravenously; conditions: iv, 1.5 h; how it was run: as §1

SMILES | ED50 [1] [mg/kg] | ED50 [2] [mg/kg] | ED50 [3] [mg/kg] | ED50 [4] [mg/kg]
CCCCCCC(C)(C)c1cc(O)c2c(c1)OC(C)(C)[C@@H]1CC[C@@H](CO)C[C@@H]21 | 0.037 | 0.0054 | 0.0018 | 0.027
CCCCCc1cc(O)c2c(c1)OC(C)(C)C1CCC(C)=C[C@@H]21 (single isomer, unassigned) [DRONABINOL] | 1.42 | 1.01 | 1.42 | 1.51
CCCCCCC(C)(C)c1cc(O)c2c(c1)OC(C)(C)[C@H]1CC[C@H](CO)C[C@H]21 | 6.9 | 0.77 | 0.58 | 2.5
